STEP block = STEP phosphatase inhibitors, primary screen, biochemical, fluorescence intensity, uHTS; Tyrosine-protein phosphatase non-receptor type 5 (Homo sapiens), P54829; recombinant STEP, OMFP fluorogenic substrate; inhibition, % at 20 µM; 360,000 compounds, 0.25% hits; AID 588621, 2011;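 active means inhibition at 20 µM, scaled per plate between control wells, above about 37%, limit read from the data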;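 further: 0% = DMSO with enzyme and substrate and 100% = substrate only without enzyme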
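System: STEP (striatal-enriched tyrosine phosphatase) enzyme, cell-free; medium: Bis-Tris pH 6.0 buffer with DTT, detergent; dosing: 20 µM, 1% DMSO; times: reaction 20 min, ambient temperature; detection: fluorescence, 480/540 nm; read-out basis: normalized % inhibition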
LMPTP inh = LMPTP phosphatase inhibitors, primary screen, biochemical, fluorescence intensity, uHTS | Low molecular weight phosphotyrosine protein phosphatase (Homo sapiens), P24666 | recombinant LMPTP-A, OMFP fluorogenic substrate | inhibition, % at 20 µM | 360,000 compounds, 0.22% hits | AID 651560, 2012;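 active means compounds that cut the enzyme signal by at least half of the control window in the single-dose screen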;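 further: plate controls were DMSO wells with enzyme plus substrate for no effect and substrate without enzyme for full effect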
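Test system: LMPTP-A phosphatase enzyme; input: 0.625 nM LMPTP-A final; reagent: OMFP substrate, 400 µM final; compound dosing: 20 µM single dose, 3% DMSO; incubation: 50 min dark incubation at room temperature; measured by: endpoint fluorescence intensity from OMFP dephosphorylation; measure: % inhibition relative to no-enzyme and uninhibited control wells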
Scp1 inh = Scp-1 phosphatase inhibitors, primary screen, biochemical, colorimetric, uHTS | Carboxy-terminal domain RNA polymerase II polypeptide A small phosphatase 1 (Homo … | Recombinant Scp1, phosphopeptide, malachite green phosphate absorbance | AID 493091, 2011 | inhibition, % at 20 µM | 340,000 compounds, 0.88% hits;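 active means inhibition above about 50% at 20 µM, limit read from the data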;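 further: plate controls were DMSO wells with enzyme for no effect and wells lacking enzyme for full effect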
Target sequence (Q9GZU7 76-261 limits assumed): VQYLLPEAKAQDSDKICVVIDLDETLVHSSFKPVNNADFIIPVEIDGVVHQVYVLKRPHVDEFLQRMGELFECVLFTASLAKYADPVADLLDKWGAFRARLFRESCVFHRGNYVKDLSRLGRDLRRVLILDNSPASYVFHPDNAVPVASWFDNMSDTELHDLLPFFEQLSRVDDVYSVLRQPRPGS
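System: truncated SCP-1 phosphatase (76-261aa); medium: Tris acetate buffer pH 5.5 with MgCl2 and Tween-20; incubation: 45 min room-temperature reaction, 5 min colour, 30 min stabiliser; compound: single 20 µM dose, 1% DMSO; reagent: Phosphorylated 17-residue peptide substrate; read-out: % inhibition at 20 µM; technique: colorimetric free-phosphate detection, absorbance 630 nm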
PP1 inh = PP1-alpha phosphatase inhibitors, primary screen, counter-screen for PP5 inhibitor project, biochemical, fluorescence, OMFP substrate, single point. Serine/threonine-protein phosphatase PP1-alpha catalytic subunit (Homo sapiens), P62136. purified PP1alpha. inhibition, % at 6.7 µM. 320,000 compounds, 0.9% hits;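 active means inhibition above the mean inhibition of all tested compounds plus 3 SD, computed separately for each screening campaign, cut at about 15% in these data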
Target sequence (P62136 whole entry, looked up): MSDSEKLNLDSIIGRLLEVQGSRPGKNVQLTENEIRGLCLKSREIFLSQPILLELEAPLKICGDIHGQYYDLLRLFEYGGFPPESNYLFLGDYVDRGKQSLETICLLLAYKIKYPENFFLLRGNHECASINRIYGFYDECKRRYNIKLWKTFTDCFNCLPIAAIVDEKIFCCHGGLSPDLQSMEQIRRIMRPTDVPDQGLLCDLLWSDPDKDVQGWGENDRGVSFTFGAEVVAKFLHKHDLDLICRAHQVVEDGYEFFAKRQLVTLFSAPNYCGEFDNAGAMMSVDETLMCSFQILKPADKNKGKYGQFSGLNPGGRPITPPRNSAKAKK
PP5 inh = PP5 phosphatase inhibitors, primary screen, biochemical, fluorescence | Serine/threonine-protein phosphatase 5 (Homo sapiens), P53041 | 320,000 compounds, 0.18% hits | inhibition, % at 6.7 µM | purified PP5c, OMFP substrate fluorescence;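 active means inhibition above the campaign's mean inhibition across all tested compounds plus 3 SD, cut at about 9.5% in these data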;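 further: 0% = DMSO only and 100% = 100 µM cantharidin control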
PP1 inh confirm = PP1 phosphatase inhibitors, confirmation, biochemical, fluorescence, OMFP substrate, triplicate. shares compounds with PP1 inh. purified PP1alpha. inhibition, % at 6.7 µM. 1,900 compounds, 52% hits. AID 2358, 2010;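 active means mean PP1 inhibition above a set limit taken from the earlier primary screen, cut at about 15% in these data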
PP5 inh counter = PP5 phosphatase inhibition by PP1 hits, confirmation, counter-screen for PP1 inhibitor project, biochemical, fluorescence, triplicate | shares compounds with PP1 inh | purified PP5c, OMFP fluorescence | inhibition, % at 6.7 µM | 1,900 compounds, 4% hits | AID 2360, 2010;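 active means mean PP5 inhibition over triplicate wells above about 9.5% taken from the earlier PP1 screen, limit read from the data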
* hit, by the source's call; · = no result shown. In the library only some 1.9% were active in any assay of this set; here they are far more common.

SMILES	STEP block	LMPTP inh	Scp1 inh	PP1 inh	PP5 inh	PP1 inh confirm	PP5 inh counter
CCCn1c(N)[n+](CC(=O)c2ccco2)c2ccccc21	0.1	0.1	-9.4	-1.6	0.9	·	·
C=C(C)C(=O)Nc1cccc(C2=NOC3(C2)C[C@H](C(N)=O)N(C(=O)CC#N)C3)c1 (stereo partly drawn)	·	·	56.9*	37.1*	-2.4	8.6	-0.5
COc1ccc(Nc2nc(N3CCCCC3)c3ccccc3n2)cc1	1.3	15.9	0.8	21.2*	2.9	2.7	3.3
Cc1ccc(-n2c(O)c(/C=N/NC(=O)C3COc4ccccc4O3)c3ccccc3c2=O)cc1 (stereo not drawn)	5.4	0.8	-14.0	19.0*	-0.8	27.3*	-1.6
CCOC(=O)c1ccc(NS(=O)(=O)c2ccc(Cl)nc2)cc1	·	·	·	-54.3	-2.6	2.0	1.5
Cc1c(/C=N/Nc2ccc(C(=O)O)cc2)c2ccccc2n1C	-5.0	0.3	-0.8	-4.3	-0.6	·	·
CC(C)=NNC(=O)c1c(O)c2ccccc2[nH]c1=O	0.1	-0.8	-6.8	20.6*	-2.0	8.6	-1.7
CNc1ncc(C(=O)c2ccc(Cl)c(Cl)c2)s1	-1.6	-0.3	0.4	-2.6	-0.4	·	·
O=C(CSc1ccc(Cl)cc1)NN=C1CCCCCC1	1.5	0.8	-8.7	4.8	0.6	·	·
Cc1nc2ccccc2c(=O)n1Cc1ccco1	3.6	-1.6	-7.8	-5.9	-4.0	·	·
C/C=C(/C)C(=O)Nc1cccc(C2=NOC3(C2)C[C@H](C(N)=O)N(C(=O)c2ccccc2)C3)c1 (stereo partly drawn)	2.5	-0.3	8.2	41.6*	5.7	0.7	-2.1
O=C(O)c1nc(-c2ccccc2)n(-c2ccc(Cl)cc2)n1	-3.6	-2.6	-5.9	18.1*	-1.0	18.1*	-6.4
O=c1c2ccccc2nc2n1CCCCC2	-1.7	-1.8	-4.7	3.9	3.0	·	·
Cc1cc(-c2csc(NC(=O)c3ccc(=O)[nH]c3)n2)c(C)n1Cc1ccco1	10.6	62.7*	-9.0	44.7*	0.9	33.6*	-0.9
O=C(CCN1C(=O)C2C3C=CC(C3)C2C1=O)N1CCN(c2ccc([N+](=O)[O-])cc2)CC1 (stereo not drawn)	-1.2	1.1	-1.4	-1.3	2.8	·	·
O=C(Nc1ccccc1Cl)c1ccccc1Oc1ccc(C(F)(F)F)cc1[N+](=O)[O-]	2.1	3.1	-10.3	-2.0	8.5	·	·
C=C(C)CN(CC)c1nc(N)c2c(N)nc3c(c2c1C#N)CC(=O)N3C12CC3CC(CC(C3)C1)C2	12.8	9.7	7.6	19.5*	2.6	14.7	7.0
CCOC(=O)N1CCC2(CC1)C(C#N)=C(N)Oc1c2sc2nc(C)cc(C)c12	1.8	1.2	-8.0	0.5	4.5	·	·
O=S(=O)(Nc1ccc(Br)cc1)c1cccc(NC(=S)NCCN2CCOCC2)c1	15.3	-0.7	-9.3	-0.2	1.1	·	·
O=C(NN1CCOCC1)c1ccc(F)cc1	-1.0	0.6	-8.3	20.2*	0.5	-5.6	-5.9
O=C(O)c1cc(-c2ccccc2)n(-c2ccc(Cl)cc2)n1	7.1	0.4	-7.2	23.9*	-0.3	30.6*	2.5

Bioassay records: PubChem BioAssay, several laboratories
